Activity calls are given as the source filed them. The rule behind the calls is not given here.
Biological target: T1, Sphingosine kinase 2 (Homo sapiens) (UniProt Q9NRA0)
T1 sequence (whole entry): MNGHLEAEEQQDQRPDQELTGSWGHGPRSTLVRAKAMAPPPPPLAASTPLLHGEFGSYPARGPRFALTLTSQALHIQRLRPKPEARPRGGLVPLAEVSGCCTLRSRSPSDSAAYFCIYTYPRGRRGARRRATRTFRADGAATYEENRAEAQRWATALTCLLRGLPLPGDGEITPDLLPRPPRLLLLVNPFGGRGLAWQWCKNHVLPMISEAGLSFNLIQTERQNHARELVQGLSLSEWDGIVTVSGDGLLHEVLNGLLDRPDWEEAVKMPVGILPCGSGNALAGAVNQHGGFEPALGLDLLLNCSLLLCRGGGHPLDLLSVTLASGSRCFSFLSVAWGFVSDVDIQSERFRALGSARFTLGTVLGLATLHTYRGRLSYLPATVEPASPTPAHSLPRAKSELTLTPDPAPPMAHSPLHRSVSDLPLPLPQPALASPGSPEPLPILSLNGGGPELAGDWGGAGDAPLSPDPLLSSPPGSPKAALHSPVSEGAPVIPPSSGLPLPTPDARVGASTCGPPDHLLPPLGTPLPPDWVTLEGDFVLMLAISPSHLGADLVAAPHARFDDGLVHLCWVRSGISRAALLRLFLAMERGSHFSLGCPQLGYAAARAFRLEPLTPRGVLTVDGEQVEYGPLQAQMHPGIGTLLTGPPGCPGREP
Assay: Inhibition of human recombinant Sphk2 at 10 uM after 60 mins by ADP2 fluorescence intensity assay
Settings: not given
Outline: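 Human recombinant SphK2 (stock 0.5 mg/mL in Tris-HCl pH 8.0/imidazole/DTT/glycerol) pre-incubated 15 min at RT with compound at 10 µM or DMSO. Reaction with D-erythro-sphingosine and ATP ran 60 min at RT at 10–15% substrate conversion. ADP was read by Transcreener ADP² FI competitive fluorescence against an ATP/ADP standard curve. % inhibition vs DMSO given as mean ± SEM of five independent experiments, one-sample t-test.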

Question: Which inhibition does the source give for COc1ccc(/C=C/C(=O)Nc2nc(-c3ccc(Cl)cc3)cs2)cc1OC here?
Answer: 31.7%

Question: Which inhibition does the source give for COc1ccccc1Nc1nc(C23CC4CC(CC(C4)C2)C3)c(C)s1 here?
Answer: 41.6%

Question: With Cc1sc(Nc2ccc(O)cc2)nc1-c1ccc(Cl)cc1 as the compound, how does the inhibition read?
Answer: inactive

Question: Which inhibition does the source give for COc1cc(Nc2nc(C34CC5CC(CC(C5)C3)C4)c(C)s2)cc(OC)c1OC here?
Answer: 21.5%

Question: With COc1cc(Nc2nc(-c3ccc(Cl)cc3)cs2)cc(OC)c1OC as the compound, how does the inhibition read?
Answer: inactive

Question: For Oc1ccc(Nc2nc(-c3ccc(Br)cc3)cs2)cc1, which inhibition is on record?
Answer: 10.3%

Question: Which inhibition does the source give for CSc1ccc(Nc2nc(C34CC5CC(CC(C5)C3)C4)cs2)cc1 here?
Answer: 18.6%

Question: Which inhibition does the source give for COc1cc(/C=C/C(=O)Nc2nccs2)cc(OC)c1OC here?
Answer: 26.6%

Question: Which inhibition does the source give for OCc1ccc(Nc2nc(-c3ccc(Cl)cc3)cs2)cc1 here?
Answer: inactive

Question: For COc1cc(Nc2nc(C34CC5CC(CC(C5)C3)C4)cs2)cc(OC)c1OC, which inhibition is on record?
Answer: 20.8%

Question: Which inhibition does the source give for FC(F)(F)c1ccc(Nc2nc(-c3ccc(Cl)cc3)cs2)cc1 here?
Answer: inactive

Question: With Oc1cccc(Nc2nc(-c3ccc(Cl)cc3)cs2)c1 as the compound, how does the inhibition read?
Answer: inactive

Question: For COc1ccc(Nc2nc(-c3ccc(Cl)cc3)c(C)s2)cc1, which inhibition is on record?
Answer: inactive

Question: For COc1ccccc1Nc1nc(C23CC4CC(CC(C4)C2)C3)cs1, which inhibition is on record?
Answer: 19%

Question: With c1cc2c(cc1Nc1nc(C34CC5CC(CC(C5)C3)C4)cs1)OCO2 as the compound, how does the inhibition read?
Answer: 41.3%

Question: Which inhibition does the source give for COc1cc(Nc2nc(-c3ccc(Cl)cc3)c(C)s2)cc(OC)c1OC here?
Answer: inactive

Question: Which inhibition does the source give for Oc1ccccc1Nc1nc(-c2ccc(Cl)cc2)cs1 here?
Answer: inactive

Question: Which inhibition does the source give for COc1ccc(Nc2nc(-c3ccc(Cl)cc3)cs2)cc1OC here?
Answer: inactive

Question: Which inhibition does the source give for CC(C)c1ccc(Nc2nc(C34CC5CC(CC(C5)C3)C4)cs2)cc1 here?
Answer: inactive

Question: Which inhibition does the source give for Cc1cc(CS(=O)(=O)c2ccccc2)cc(OCc2ccc(CN3CCC[C@@H]3CO)cc2)c1 here?
Answer: 14.7%

Question: For Oc1ccc(Nc2nc(-c3nccs3)cs2)cc1, which inhibition is on record?
Answer: inactive

Question: Which inhibition does the source give for Cc1csc(Nc2nc(-c3ccc(Cl)cc3)c(C)s2)n1 here?
Answer: 19.2%

Question: With COc1ccccc1Nc1nc(-c2ccc(Cl)cc2)cs1 as the compound, how does the inhibition read?
Answer: inactive

Question: With Clc1ccc(-c2csc(Nc3ccc4c(c3)OCO4)n2)cc1 as the compound, how does the inhibition read?
Answer: inactive

Question: With COc1cc(/C=C/C(=O)Nc2nc(-c3ccc(Cl)cc3)cs2)cc(OC)c1OC as the compound, how does the inhibition read?
Answer: 32%

Question: Which inhibition does the source give for CSc1ccc(Nc2nc(C34CC5CC(CC(C5)C3)C4)c(C)s2)cc1 here?
Answer: inactive

Question: With COc1ccc(Nc2nc(C34CC5CC(CC(C5)C3)C4)cs2)cc1 as the compound, how does the inhibition read?
Answer: inactive

Question: Which inhibition does the source give for CC(C)c1ccc(Nc2nc(-c3ccc(Cl)cc3)cs2)cc1 here?
Answer: inactive

Question: Which inhibition does the source give for FC(F)(F)c1cc(Nc2nc(-c3ccc(Cl)cc3)cs2)cc(C(F)(F)F)c1 here?
Answer: inactive

Question: Which inhibition does the source give for CN(C)c1ccc(Nc2nc(-c3ccc(Cl)cc3)cs2)cc1 here?
Answer: inactive

Question: With COc1ccc(/C=C/C(=O)Nc2nccs2)cc1OC as the compound, how does the inhibition read?
Answer: 26.5%

Question: With COc1ccc(Nc2nc(C34CC5CC(CC(C5)C3)C4)cs2)cc1OC as the compound, how does the inhibition read?
Answer: inactive

Question: For Clc1ccc(-c2csc(Nc3ccc4c(c3)OCCO4)n2)cc1, which inhibition is on record?
Answer: inactive

Question: For FC(F)(F)Oc1ccc(Nc2nc(-c3ccc(Cl)cc3)cs2)cc1, which inhibition is on record?
Answer: inactive

Question: For COc1ccc(Nc2nc(-c3ccc(Cl)cc3)cs2)cc1, which inhibition is on record?
Answer: inactive

Question: For CN(C)c1ccc(Nc2nc(C34CC5CC(CC(C5)C3)C4)cs2)cc1, which inhibition is on record?
Answer: inactive

Question: Which inhibition does the source give for CSc1ccc(Nc2nc(-c3ccc(Cl)cc3)c(C)s2)cc1 here?
Answer: inactive

Question: With Oc1ccc(Nc2nc(-c3ccc(Cl)cc3)cs2)cc1 as the compound, how does the inhibition read?
Answer: 15.5%

Question: Which inhibition does the source give for CSc1ccc(Nc2nc(-c3ccc(Cl)cc3)cs2)cc1 here?
Answer: inactive

Question: With Cc1csc(Nc2nc(C34CC5CC(CC(C5)C3)C4)c(C)s2)n1 as the compound, how does the inhibition read?
Answer: 20.9%

Question: For c1cc2c(cc1Nc1nc(C34CC5CC(CC(C5)C3)C4)cs1)OCCO2, which inhibition is on record?
Answer: 31.7%

Question: For Cc1csc(Nc2nc(-c3nccs3)cs2)n1, which inhibition is on record?
Answer: 50%

Biological target: T2, Sphingosine kinase 2 (Homo sapiens, UniProt Q9NRA0)
T2 sequence (Q9NRA0 whole entry): T1 sequence (whole entry)
Assay: Inhibition of human recombinant Sphk2 after 60 mins by ADP2 fluorescence intensity assay
Settings: not given
Outline: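 Recombinant human SphK2 pre-incubated 15 min at RT with inhibitor at eight increasing concentrations, then reacted with D-erythro-sphingosine and ATP for 60 min at RT, keeping substrate conversion at 10–15% within the linear range. […] IC50 was derived from the concentration–inhibition data.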

Question: Which IC50 does the source give for Cc1csc(Nc2nc(-c3nccs3)cs2)n1 here?
Answer: 6.5 µM

System: not listed separately
Assay: Cytotoxicity against human U937 cells at 30 uM after 24 hrs by LDH release assay
Assay type: cell-based
Settings: u-937, 24 h
Outline: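 U937 cells seeded at 1.5 × 10⁴ cells/well, then exposed 24 h to increasing compound concentrations or DMSO vehicle. After centrifugation (250 × g, 4 min), LDH in the supernatant was measured as loss of membrane integrity. Detergent-induced maximum release was set to 100%. Three experiments, mean ± SE.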

Question: With Cc1csc(Nc2nc(-c3nccs3)cs2)n1 as the compound, how does the Activity read?
Answer: 0.69%
